This note sets out measurements from ChEMBL document CHEMBL3044969, “Syntheses and biological activities of dihydro-5,6-dehydrokawain derivatives” (1996).

What is called mortality is the share of the test organisms that died.

Test [1] has as its system Pythium. The experiment in a line: Antifungal activity against Pythium sp. assessed as growth inhibition at 100 ppm by agar dilution method relative to control. The test is classed as functional. Conditions: read-out: GI. An outline of the steps:
(§1)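 Pythium sp. and Corticium rolfsii were each grown on potato dextrose agar (1.5% agar) for 5 days at 27°C before testing. Growth inhibition was measured by agar dilution, following a previously reported method.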
(Agar dilution tests growth on a series of plates holding different concentrations.)

In test [2] the test system is Coptotermes formosanus. Briefly: Insecticidal activity against Coptotermes formosanus assessed as increase in mortality at 0.1 to 1 mg/filter paper measured for 14 days. In kind it is functional, organism-based. An outline of the steps:
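Termite mortality was counted in three replicates and the replicates were combined into a mean. Mortality is given as a percentage relative to an untreated control group of termites.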

Test [3] relates to Athelia rolfsii. Briefly: Antifungal activity against Athelia rolfsii assessed as growth inhibition at 1000 ppm by agar dilution method relative to control. In kind it is functional. To be noted: Agroathelia rolfsii; read-out: GI. An outline of the steps:
as §1

Test [4] relates to Pythium. Briefly: Antifungal activity against Pythium sp. assessed as growth inhibition at 1000 ppm by agar dilution method relative to control. In kind it is functional. Conditions: read-out: GI. An outline of the steps: as §1
The subject of test [5] is Athelia rolfsii. Briefly: Antifungal activity against Athelia rolfsii assessed as growth inhibition at 100 ppm by agar dilution method relative to control. Conditions: Agroathelia rolfsii; read-out: GI. In kind it is functional. An outline of the steps:
as §1

Test [6] has as its system Coptotermes formosanus. Briefly: Insecticidal activity against Coptotermes formosanus assessed as increase in mortality at 1 mg/filter paper measured for 14 days relative to control. In kind it is functional. An outline of the steps:
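The termite assay was run in three replicates, which were combined into a mean. Mortality is given as a percentage relative to the untreated control termite group.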

The source made the active and inactive calls. No cut-off for these calls is given here.

With `COc1cc(CCc2ccccc2)oc(=O)c1` [DIHYDRO-5,6-DEHYDROKAWAIN], the results for the inhibition of growth at 100 ppm with Pythium [1] and in the test on Athelia rolfsii [5] were 72% and 64%, respectively. Moreover, the outcome with Coptotermes formosanus [2] was inactive. Also, the inhibition of growth at 1000 ppm is 96% with Athelia rolfsii [3] and 94% in the test on Pythium [4].
In the case of `CCOP(=S)(OCC)Oc1cc(CCc2ccccc2)oc(=O)c1`, in the test with Coptotermes formosanus [6], the mortality turned out to be 50%. Further, the inhibition of growth at 100 ppm in the test with Pythium [1] worked out at 18%; in the test with Athelia rolfsii [5], 57%. The inhibition of growth at 1000 ppm in the test with Athelia rolfsii [3] is 66%; with Pythium [4], 44%.
With `COP(=S)(OC)Oc1cc(CCc2ccccc2)oc(=O)c1`, in the test with Coptotermes formosanus [6], the mortality was 93%. For the same compound, the values for the inhibition of growth at 100 ppm in the test on Pythium [1] and in the test on Athelia rolfsii [5] were 50% and 91%, respectively. The results for the inhibition of growth at 1000 ppm in the test with Athelia rolfsii [3] and with Pythium [4] were 98% and 88%, respectively.
As to `COc1cc(/C=C/c2ccccc2)oc(=O)c1` [DESMETHOXYYANGONIN], the results for the inhibition of growth at 100 ppm in the test with Pythium [1] and with Athelia rolfsii [5] were 42% and 0%, respectively. Besides, the results for the inhibition of growth at 1000 ppm with Athelia rolfsii [3] and with Pythium [4] were 54% and 86%, respectively.
For the compound `O=c1cc(O)cc(CCc2ccccc2)o1`, the figures for the inhibition of growth at 100 ppm in the test on Pythium [1] and in the test with Athelia rolfsii [5] were 22% and 44%, respectively. In addition, the outcome with Coptotermes formosanus [2] was inactive. The inhibition of growth at 1000 ppm with Athelia rolfsii [3] and in the test with Pythium [4] was 100% throughout.
